# Source: ChEMBL document CHEMBL1275592, “AmpN-AmpG operon is essential for expression of L1 and L2 beta-lactamases in Stenotrophomonas maltophilia” (2010)
# Tests used:
# [1] = target: T1, Catechol 2,3-dioxygenase (Stenotrophomonas maltophilia) (UniProt A7LB47); experiment: Induction of catechol 2,3-dioxygenase activity in Stenotrophomonas maltophilia KJ harboring pRKF3 plasmid at 20 ug/ml
# T1 sequence (whole entry): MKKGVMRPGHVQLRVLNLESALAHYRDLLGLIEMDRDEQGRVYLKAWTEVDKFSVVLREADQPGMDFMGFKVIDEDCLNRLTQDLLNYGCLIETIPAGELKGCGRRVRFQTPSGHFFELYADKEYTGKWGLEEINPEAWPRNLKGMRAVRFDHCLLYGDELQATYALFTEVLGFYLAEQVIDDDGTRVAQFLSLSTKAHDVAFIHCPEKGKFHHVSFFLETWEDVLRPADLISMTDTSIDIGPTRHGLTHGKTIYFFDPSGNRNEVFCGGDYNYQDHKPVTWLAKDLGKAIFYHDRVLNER
# Summary of the method: (§1)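 C23O (xylE product) activity assayed in intact cells, with cefuroxime 20 μg/ml as inducer. Rate calculated with extinction coefficient 44,000 M−1 cm−1. One unit (Uc) converts 1 nmol substrate/min. Specific activity given as Uc/OD450. Plasmids were introduced into S. maltophilia by conjugation and confirmed by colony PCR.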
# [2] = tested on: Stenotrophomonas maltophilia; experiment: Antimicrobial activity against ampN deficient Stenotrophomonas maltophilia KJ by agar dilution method; type: functional
# Summary of the method: (§2)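 MICs were determined in triplicate by standard 2-fold serial agar dilution, following CLSI guidelines.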
# [3] = target: T1, Catechol 2,3-dioxygenase (Stenotrophomonas maltophilia); experiment: Induction of catechol 2,3-dioxygenase activity in Stenotrophomonas maltophilia KJN2 harboring ampN with xylE-Gmomega cassette insertion at 20 ug/ml; summary of the method: as §1
# [4] = tested on: Stenotrophomonas maltophilia; experiment: Induction of beta lactamase activity in Stenotrophomonas maltophilia KJN2 harboring pRK-NG and ampN with xylE-Gmomega cassette insertion at 20 ug/ml
# Summary of the method: (§3)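 Cells were induced with cefuroxime at 20 μg/ml. β-Lactamase activity was measured as nitrocefin hydrolysis at 486 nm, using ε 20,500 M−1 cm−1. Specific activity is nmol nitrocefin hydrolysed/min/mg protein. Protein was measured by dye-binding assay against a BSA standard. Basal and induced activities are both reported.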
# [5] = tested on: Stenotrophomonas maltophilia; experiment: Induction of beta-lactamase activity in ampN deficient Stenotrophomonas maltophilia KJ harboring ampG gene with xylE-Gmomega cassette insertion at 20 ug/ml; summary of the method: as §3
# [6] = target: T1, Catechol 2,3-dioxygenase (Stenotrophomonas maltophilia); experiment: Induction of catechol 2,3-dioxygenase activity in Stenotrophomonas maltophilia KJ harboring pRKF6 plasmid at 20 ug/ml; summary of the method: as §1
# [7] = tested on: Stenotrophomonas maltophilia; experiment: Antimicrobial activity against Stenotrophomonas maltophilia KJN2 harboring pRK-EcG plasmid and ampN with xylE-Gmomega cassette insertion by agar dilution method; type: functional; summary of the method: as §2
# [8] = tested on: Stenotrophomonas maltophilia; experiment: Antimicrobial activity against Stenotrophomonas maltophilia KJN1 harboring ampN with xylE-Gmomega cassette insertion by agar dilution method; type: functional; summary of the method: as §2
# [9] = target: T1, Catechol 2,3-dioxygenase (Stenotrophomonas maltophilia); experiment: Induction of catechol 2,3-dioxygenase activity in Stenotrophomonas maltophilia KJ harboring pRK415 plasmid at 20 ug/ml; summary of the method: as §1
# [10] = tested on: Stenotrophomonas maltophilia; experiment: Antimicrobial activity against Stenotrophomonas maltophilia KJ by agar dilution method; type: functional; summary of the method: as §2
# [11] = tested on: Stenotrophomonas maltophilia; experiment: Antimicrobial activity against Stenotrophomonas maltophilia KJN2 harboring ampN with xylE-Gmomega cassette insertion by agar dilution method; type: functional; summary of the method: as §2
# [12] = tested on: Stenotrophomonas maltophilia; experiment: Induction of beta-lactamase activity in Stenotrophomonas maltophilia KJ at 20 ug/ml
# Summary of the method: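 Cefuroxime 20 μg/ml added as inducer. β-lactamase activity read by nitrocefin hydrolysis at 486 nm (ε 20,500 M−1 cm−1). Specific activity given as nmol nitrocefin hydrolyzed/min/mg protein. Protein measured by Bio-Rad assay against a BSA standard. L1 versus L2 split by the modified nitrocefin-EDTA method.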
# [13] = tested on: Stenotrophomonas maltophilia; experiment: Antimicrobial activity against ampN deficient Stenotrophomonas maltophilia KJ harboring ampG with xylE-Gmomega cassette insertion by agar dilution method; type: functional; summary of the method: as §2
# [14] = tested on: Stenotrophomonas maltophilia; experiment: Induction of beta lactamase activity in Stenotrophomonas maltophilia KJN2 harboring pRK415 and ampN with xylE-Gmomega cassette insertion at 20 ug/ml; summary of the method: as §3
# [15] = tested on: Stenotrophomonas maltophilia; experiment: Antimicrobial activity against Stenotrophomonas maltophilia KJN2 harboring pRK-G plasmid and ampN with xylE-Gmomega cassette insertion by agar dilution method; type: functional; summary of the method: as §2
# [16] = tested on: Stenotrophomonas maltophilia; experiment: Antimicrobial activity against Stenotrophomonas maltophilia KJN2 harboring pRK-NG plasmid and ampN with xylE-Gmomega cassette insertion by agar dilution method; type: functional; summary of the method: as §2
# [17] = target: T1, Catechol 2,3-dioxygenase (Stenotrophomonas maltophilia); experiment: Induction of catechol 2,3-dioxygenase activity in Stenotrophomonas maltophilia KJ harboring pRKF4 plasmid at 20 ug/ml; summary of the method: as §1
# [18] = tested on: Stenotrophomonas maltophilia; experiment: Induction of beta-lactamase activity in Stenotrophomonas maltophilia KJ harboring pRK-NG plasmid at 20 ug/ml; summary of the method: as §3
# [19] = target: T1, Catechol 2,3-dioxygenase (Stenotrophomonas maltophilia); experiment: Induction of catechol 2,3-dioxygenase activity in Stenotrophomonas maltophilia KJN1 harboring ampN with xylE-Gmomega cassette insertion at 20 ug/ml; summary of the method: as §1
# [20] = target: T1, Catechol 2,3-dioxygenase (Stenotrophomonas maltophilia); experiment: Induction of catechol 2,3-dioxygenase activity in Stenotrophomonas maltophilia KJG harboring ampG with xylE-Gmomega cassette insertion at 20 ug/ml; summary of the method: as §1
# [21] = tested on: Stenotrophomonas maltophilia; experiment: Induction of beta lactamase activity in Stenotrophomonas maltophilia KJN2 harboring pRK-EcG and ampN with xylE-Gmomega cassette insertion at 20 ug/ml; summary of the method: as §3
# [22] = tested on: Stenotrophomonas maltophilia; experiment: Antimicrobial activity against Stenotrophomonas maltophilia KJG harboring ampG with xylE-Gmomega cassette insertion by agar dilution method; type: functional; summary of the method: as §2
# [23] = tested on: Stenotrophomonas maltophilia; experiment: Induction of beta-lactamase activity in Stenotrophomonas maltophilia KJ harboring pRK415 plasmid at 20 ug/ml; summary of the method: as §3
# [24] = tested on: Stenotrophomonas maltophilia; experiment: Antimicrobial activity against Stenotrophomonas maltophilia KJN2 harboring pRK415 plasmid and ampN with xylE-Gmomega cassette insertion by agar dilution method; type: functional; summary of the method: as §2
# [25] = target: T1, Catechol 2,3-dioxygenase (Stenotrophomonas maltophilia); experiment: Induction of catechol 2,3-dioxygenase activity in ampN deficient Stenotrophomonas maltophilia KJ harboring pRK-N and ampG gene with xylE-Gmomega cassette insertion at 20 ug/ml; summary of the method: as §1
# [26] = tested on: Stenotrophomonas maltophilia; experiment: Induction of beta-lactamase activity in Stenotrophomonas maltophilia KJN1 harboring ampN with xylE-Gmomega cassette insertion at 20 ug/ml; summary of the method: as §3
# [27] = target: T1, Catechol 2,3-dioxygenase (Stenotrophomonas maltophilia); experiment: Induction of catechol 2,3-dioxygenase activity in Stenotrophomonas maltophilia KJ harboring pRKF1 plasmid at 20 ug/ml; summary of the method: as §1
# [28] = target: T1, Catechol 2,3-dioxygenase (Stenotrophomonas maltophilia); experiment: Induction of catechol 2,3-dioxygenase activity in Stenotrophomonas maltophilia KJ harboring pRKF2 plasmid at 20 ug/ml; summary of the method: as §1
# [29] = target: T1, Catechol 2,3-dioxygenase (Stenotrophomonas maltophilia); experiment: Induction of catechol 2,3-dioxygenase activity in ampN deficient Stenotrophomonas maltophilia KJ harboring ampG gene with xylE-Gmomega cassette insertion at 20 ug/ml; summary of the method: as §1
# [30] = target: T1, Catechol 2,3-dioxygenase (Stenotrophomonas maltophilia); experiment: Induction of catechol 2,3-dioxygenase activity in Stenotrophomonas maltophilia KJ harboring pRKF5 plasmid at 20 ug/ml; summary of the method: as §1
# [31] = tested on: Stenotrophomonas maltophilia; experiment: Induction of beta lactamase activity in Stenotrophomonas maltophilia KJN2 harboring pRK-G and ampN with xylE-Gmomega cassette insertion at 20 ug/ml; summary of the method: as §3
# [32] = tested on: Stenotrophomonas maltophilia; experiment: Induction of beta-lactamase activity in ampN deficient Stenotrophomonas maltophilia KJ at 20 ug/ml; summary of the method: as §3
# [33] = target: T1, Catechol 2,3-dioxygenase (Stenotrophomonas maltophilia); experiment: Induction of catechol 2,3-dioxygenase activity in ampN deficient Stenotrophomonas maltophilia KJ harboring pRK-G and ampG gene with xylE-Gmomega cassette insertion at 20 ug/ml; summary of the method: as §1
# [34] = tested on: Stenotrophomonas maltophilia; experiment: Induction of beta-lactamase activity in Stenotrophomonas maltophilia KJG harboring ampG with xylE-Gmomega cassette insertion at 20 ug/ml; summary of the method: as §3
# [35] = target: T1, Catechol 2,3-dioxygenase (Stenotrophomonas maltophilia); experiment: Induction of catechol 2,3-dioxygenase activity in ampN deficient Stenotrophomonas maltophilia KJ harboring pRK-NG and ampG gene with xylE-Gmomega cassette insertion at 20 ug/ml; summary of the method: as §1
# [36] = tested on: Stenotrophomonas maltophilia; experiment: Induction of beta-lactamase activity in Stenotrophomonas maltophilia KJN2 harboring ampN with xylE-Gmomega cassette insertion at 20 ug/ml; summary of the method: as §3
# [37] = target: T1, Catechol 2,3-dioxygenase (Stenotrophomonas maltophilia); experiment: Induction of catechol 2,3-dioxygenase activity in ampN deficient Stenotrophomonas maltophilia KJ harboring pRK415 and ampG gene with xylE-Gmomega cassette insertion at 20 ug/ml; summary of the method: as §1
# [38] = tested on: Stenotrophomonas maltophilia; experiment: Antimicrobial activity against Stenotrophomonas maltophilia KJN2 harboring pRK415 plasmid and ampN with xylE-Gmomega cassette insertion by Etest; type: functional
# Summary of the method: (§4)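 Imipenem and meropenem MICs were read from Etest strips, following the manufacturer's instructions.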
# [39] = tested on: Stenotrophomonas maltophilia; experiment: Antimicrobial activity against Stenotrophomonas maltophilia KJN1 harboring ampN with xylE-Gmomega cassette insertion by Etest; type: functional; summary of the method: as §4
# [40] = tested on: Stenotrophomonas maltophilia; experiment: Antimicrobial activity against Stenotrophomonas maltophilia KJN2 harboring ampN with xylE-Gmomega cassette insertion by Etest; type: functional; summary of the method: as §4
# [41] = tested on: Stenotrophomonas maltophilia; experiment: Antimicrobial activity against Stenotrophomonas maltophilia KJN2 harboring pRK-EcG plasmid and ampN with xylE-Gmomega cassette insertion by Etest; type: functional; summary of the method: as §4
# [42] = tested on: Stenotrophomonas maltophilia; experiment: Antimicrobial activity against ampN deficient Stenotrophomonas maltophilia KJ by Etest; type: functional; summary of the method: as §4
# [43] = tested on: Stenotrophomonas maltophilia; experiment: Antimicrobial activity against Stenotrophomonas maltophilia KJG harboring ampG with xylE-Gmomega cassette insertion by Etest; type: functional; summary of the method: as §4
# [44] = tested on: Stenotrophomonas maltophilia; experiment: Antimicrobial activity against ampN deficient Stenotrophomonas maltophilia KJ harboring ampG with xylE-Gmomega cassette insertion by Etest; type: functional; summary of the method: as §4
# [45] = tested on: Stenotrophomonas maltophilia; experiment: Antimicrobial activity against Stenotrophomonas maltophilia KJN2 harboring pRK-G plasmid and ampN with xylE-Gmomega cassette insertion by Etest; type: functional; summary of the method: as §4
# [46] = tested on: Stenotrophomonas maltophilia; experiment: Antimicrobial activity against Stenotrophomonas maltophilia KJ by Etest; type: functional; summary of the method: as §4
# [47] = tested on: Stenotrophomonas maltophilia; experiment: Antimicrobial activity against Stenotrophomonas maltophilia KJN2 harboring pRK-NG plasmid and ampN with xylE-Gmomega cassette insertion by Etest; type: functional; summary of the method: as §4
smiles,measurement,setting,value
CO/N=C(\C(=O)N[C@@H]1C(=O)N2C(C(=O)O)=C(COC(N)=O)CS[C@H]12)c1ccco1 [CEFUROXIME],Activity (nmol/min/OD450),[1],6
same,MIC,[2],32 µg/mL
same,Activity (nmol/min/OD450),[3],39
same,Activity,[4],1450 U/mg
same,Activity,[5],3 U/mg
same,Activity (nmol/min/OD450),[6],8
same,MIC,[7],> 1020 µg/mL
same,MIC,[8],32 µg/mL
same,Activity (nmol/min/OD450),[9],0
same,MIC,[10],> 1020 µg/mL
same,MIC,[11],32 µg/mL
same,Activity,[12],1520 U/mg
same,MIC,[13],32 µg/mL
same,Activity,[14],18 U/mg
same,MIC,[15],64 µg/mL
same,MIC,[16],> 1020 µg/mL
same,Activity (nmol/min/OD450),[17],45
same,Activity,[18],1620 U/mg
same,Activity (nmol/min/OD450),[19],4
same,Activity (nmol/min/OD450),[20],41
same,Activity,[21],882 U/mg
same,MIC,[22],32 µg/mL
same,Activity,[23],1740 U/mg
same,MIC,[24],32 µg/mL
same,Activity (nmol/min/OD450),[25],5
same,Activity,[26],5 U/mg
same,Activity (nmol/min/OD450),[27],6
same,Activity (nmol/min/OD450),[28],50
same,Activity (nmol/min/OD450),[29],4
same,Activity (nmol/min/OD450),[30],6
same,Activity,[31],12 U/mg
same,Activity,[32],6 U/mg
same,Activity (nmol/min/OD450),[33],4
same,Activity,[34],6 U/mg
same,Activity (nmol/min/OD450),[35],5
same,Activity,[36],5 U/mg
same,Activity (nmol/min/OD450),[37],5
C[C@@H](O)[C@H]1C(=O)N2C(C(=O)O)=C(SCCNC=N)C[C@H]12 [IMIPENEM ANHYDROUS],MIC,[38],1.5 µg/mL
same,MIC,[39],4 µg/mL
same,MIC,[40],2 µg/mL
same,MIC,[41],> 32 µg/mL
same,MIC,[42],4 µg/mL
same,MIC,[43],2 µg/mL
same,MIC,[44],2 µg/mL
same,MIC,[45],3 µg/mL
same,MIC,[46],> 32 µg/mL
same,MIC,[47],> 32 µg/mL
